Laboratory results: ChEMBL document CHEMBL4033643, “Synthesis and in vitro antitumour activity of crassalactone D, its stereoisomers and novel cinnamic ester derivatives” (Eur J Med Chem, 2017)
Active and inactive are the calls of the source. The rule behind the calls is not given here.

Key:
MRC5 = test: Cytotoxicity against human MRC5 cells assessed as reduction in cell viability after 72 hrs by MTT assay; type: cell-based; settings: MRC5, 72 h
HeLa = test: Cytotoxicity against human HeLa cells assessed as reduction in cell viability after 72 hrs by MTT assay; type: functional, cell-based
MDA-MB-231 = test: Cytotoxicity against human MDA-MB-231 cells assessed as reduction in cell viability after 72 hrs by MTT assay; type: functional, cell-based; settings: MDA-MB-231, 72 h
MCF7 = test: Cytotoxicity against human MCF7 cells assessed as reduction in cell viability after 72 hrs by MTT assay; type: functional, cell-based; settings: MCF7, 72 h
Raji = test: Cytotoxicity against human Raji cells assessed as reduction in cell viability after 72 hrs by MTT assay; type: functional, cell-based
Jurkat = test: Cytotoxicity against human Jurkat cells assessed as reduction in cell viability after 72 hrs by MTT assay; type: functional, cell-based
HL-60 = test: Cytotoxicity against human HL60 cells assessed as reduction in cell viability after 72 hrs by MTT assay; type: functional, cell-based; settings: HL-60, 72 h
K562 [1] = test: Cytotoxicity against human K562 cells assessed as reduction in cell viability after 72 hrs by MTT assay; type: functional, cell-based; settings: K562, 72 h
A549 = test: Cytotoxicity against human A549 cells assessed as reduction in cell viability after 72 hrs by MTT assay; type: functional, cell-based; settings: A549, 72 h
K562 [2] = test: Cell cycle arrest in human K562 cells assessed as accumulation at sub G1 phase at IC50 after 72 hrs by propidium iodide staining based flow cytometry (reference value: 1.48%); type: functional
K562 [3] = test: Cell cycle arrest in human K562 cells assessed as accumulation at G0/G1 phase at IC50 after 72 hrs by propidium iodide staining based flow cytometry (reference value: 38.48%); type: functional
K562 [4] = test: Cell cycle arrest in human K562 cells assessed as accumulation at S phase at IC50 after 72 hrs by propidium iodide staining based flow cytometry (reference value: 41.03%); type: functional
K562 [5] = test: Cell cycle arrest in human K562 cells assessed as accumulation at G2/M phase at IC50 after 72 hrs by propidium iodide staining based flow cytometry (reference value: 19.01%); type: functional
K562 [6] = test: Induction of apoptosis in human K562 cells assessed as specific apoptosis by Annexin V-FITC/propidium iodide staining based flow cytometry; type: functional; design: concentration or dose not given beside the values
K562 [7] = test: Induction of apoptosis in human K562 cells assessed as specific necrosis by Annexin V-FITC/propidium iodide staining based flow cytometry; type: functional; design: concentration or dose not given beside the values
K562 [8] = test: Induction of apoptosis in human K562 cells assessed as decrease in Bcl-2 expression level by Western blot analysis; type: functional, cell-based
How it was run: (§1)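 Western blot of treated K562 cells for Bcl-2, Bax, activated caspase 3 and cleaved PARP (85 kDa fragment). Blots developed by ECL, with band expression quantified by densitometry against an untreated control sample.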

K562 [9] = test: Induction of apoptosis in human K562 cells assessed as increase in Bax expression level by Western blot analysis; type: functional, cell-based; how it was run: as §1
K562 [10] = test: Induction of apoptosis in human K562 cells assessed as increase in caspase 3 expression level by Western blot analysis; type: functional, cell-based; how it was run: as §1
K562 [11] = test: Induction of apoptosis in human K562 cells assessed as increase in cleaved PARP expression level by Western blot analysis; type: functional, cell-based; how it was run: as §1
K562 [12] = test: Cell cycle arrest in human K562 cells assessed as total cell levels at G0/G1 phase at IC50 after 72 hrs by propidium iodide staining based flow cytometry (reference value: 39.97%); type: functional
K562 [13] = test: Cell cycle arrest in human K562 cells assessed as total cell levels at S phase at IC50 after 72 hrs by propidium iodide staining based flow cytometry (reference value: 36.49%); type: functional
K562 [14] = test: Cell cycle arrest in human K562 cells assessed as total cell levels at G2/M phase at IC50 after 72 hrs by propidium iodide staining based flow cytometry (reference value: 14.31%); type: functional
K562 [15] = test: Cell cycle arrest in human K562 cells assessed as total cell levels at M4 phase at IC50 after 72 hrs by propidium iodide staining based flow cytometry (reference value: 0.50%); type: functional
K562 [16] = test: Induction of apoptosis in human K562 cells assessed as gated necrotic cells by Annexin V-FITC/propidium iodide staining based flow cytometry (reference value: 0.24%); type: functional
K562 [17] = test: Induction of apoptosis in human K562 cells assessed as gated late apoptotic cells by Annexin V-FITC/propidium iodide staining based flow cytometry (reference value: 0.88%); type: functional
K562 [18] = test: Induction of apoptosis in human K562 cells assessed as gated viable cells by Annexin V-FITC/propidium iodide staining based flow cytometry (reference value: 95.78%); type: functional
K562 [19] = test: Induction of apoptosis in human K562 cells assessed as gated early apoptotic cells by Annexin V-FITC/propidium iodide staining based flow cytometry (reference value: 3.18%); type: functional
K562 [20] = test: Induction of apoptosis in human K562 cells assessed as total necrotic cells by Annexin V-FITC/propidium iodide staining based flow cytometry (reference value: 0.23%); type: functional
K562 [21] = test: Induction of apoptosis in human K562 cells assessed as total late apoptotic cells by Annexin V-FITC/propidium iodide staining based flow cytometry (reference value: 0.77%); type: functional
K562 [22] = test: Induction of apoptosis in human K562 cells assessed as total viable cells by Annexin V-FITC/propidium iodide staining based flow cytometry (reference value: 92.45%); type: functional
K562 [23] = test: Induction of apoptosis in human K562 cells assessed as total early apoptotic cells by Annexin V-FITC/propidium iodide staining based flow cytometry (reference value: 3.07%); type: functional

| SMILES | IC50 (MRC5) [µM] | IC50 (HeLa) [µM] | IC50 (MDA-MB-231) [µM] | IC50 (MCF7) [µM] | IC50 (Raji) [µM] | IC50 (Jurkat) [µM] | IC50 (HL-60) [µM] | IC50 (K562 [1]) [µM] | IC50 (A549) [µM] | Activity (K562 [2]) [%] | Activity (K562 [3]) [%] | Activity (K562 [4]) [%] | Activity (K562 [5]) [%] | Activity (K562 [6]) [%] | Activity (K562 [7]) [%] | Activity (K562 [8]) | Activity (K562 [9]) | Activity (K562 [12]) [%] | Activity (K562 [13]) [%] | Activity (K562 [14]) [%] | other results |
| --- | --- | --- | --- | --- | --- | --- | --- | --- | --- | --- | --- | --- | --- | --- | --- | --- | --- | --- | --- | --- | --- |
| O=C1C=C[C@@]2(C[C@H](OC(=O)/C=C/c3ccc(F)cc3)[C@H](c3ccccc3)O2)O1 | > 100 | 8.45 | 7.54 | 2.31 | 5.37 | 4.63 | 1.02 | 5.36 | 1.17 | 3.99 | 37.01 | 30.34 | 28.66 | 18.71 | 1.22 | Active | inactive | 34.22 | 28.54 | 26.5 | Activity (K562 [10]): Active; Activity (K562 [11]): Active; Activity (K562 [15]): 3.69%; Activity (K562 [16]): 2.81%; Activity (K562 [17]): 1.51%; Activity (K562 [18]): 75.24%; Activity (K562 [19]): 20.44%; Activity (K562 [20]): 1.57%; Activity (K562 [21]): 0.75%; Activity (K562 [22]): 70.05%; Activity (K562 [23]): 10% |
| O=C1C=C[C@]2(C[C@H](OC(=O)/C=C/c3ccc([N+](=O)[O-])cc3)[C@@H](c3ccccc3)O2)O1 | > 100 | 2.22 | > 100 | 8.58 | > 100 | 31.2 | 2.24 | 5.64 | 45.4 | 2.13 | 48.17 | 28.04 | 21.66 | 0.75 | 3.4 | inactive | Active | 43.62 | 25.39 | 20.35 | Activity (K562 [10]): inactive; Activity (K562 [11]): inactive; Activity (K562 [15]): 1.93%; Activity (K562 [16]): 0.72%; Activity (K562 [17]): 0.87%; Activity (K562 [18]): 94.55%; Activity (K562 [19]): 3.86%; Activity (K562 [20]): 0.71%; Activity (K562 [21]): 0.85%; Activity (K562 [22]): 92.65%; Activity (K562 [23]): 3.78% |
| O=C1C=C[C@]2(C[C@H](OC(=O)/C=C/c3ccccc3)[C@H](c3ccccc3)O2)O1 | > 100 | 14.5 | 5.23 | 5.34 | 9.68 | 5.63 | 3.41 | 4.62 | 1.02 | 5.69 | 21.01 | 38.09 | 35.21 | 81.79 | 1.97 | Active | Active | 17.87 | 31.69 | 29.57 | Activity (K562 [10]): inactive; Activity (K562 [11]): inactive; Activity (K562 [15]): 4.73%; Activity (K562 [16]): 2.09%; Activity (K562 [17]): 15.25%; Activity (K562 [18]): 15.4%; Activity (K562 [19]): 67.26%; Activity (K562 [20]): 1.67%; Activity (K562 [21]): 12.17%; Activity (K562 [22]): 12.29%; Activity (K562 [23]): 53.67% |
| O=C1C=C[C@@]2(C[C@H](O)[C@@H](c3ccccc3)O2)O1 | > 100 | 2.12 | > 100 | 3.57 | 5.97 | 0.34 | 1.02 | 0.54 | 21.3 | 1.26 | 39.26 | 35.2 | 24.28 | 11.74 | 4.8 | inactive | Active | 29.6 | 26.52 | 18.07 | Activity (K562 [15]): 0.94%; Activity (K562 [16]): 8.59%; Activity (K562 [17]): 11.28%; Activity (K562 [18]): 76.16%; Activity (K562 [19]): 3.97%; Activity (K562 [20]): 2.81%; Activity (K562 [21]): 3.69%; Activity (K562 [22]): 24.92%; Activity (K562 [23]): 1.3% |
